Data: the M2OR odorant receptor database

What follows are compounds tested against T1, UniProt Q8VGZ7. Conditions: stereoisomer not certain.
T1 sequence (whole entry): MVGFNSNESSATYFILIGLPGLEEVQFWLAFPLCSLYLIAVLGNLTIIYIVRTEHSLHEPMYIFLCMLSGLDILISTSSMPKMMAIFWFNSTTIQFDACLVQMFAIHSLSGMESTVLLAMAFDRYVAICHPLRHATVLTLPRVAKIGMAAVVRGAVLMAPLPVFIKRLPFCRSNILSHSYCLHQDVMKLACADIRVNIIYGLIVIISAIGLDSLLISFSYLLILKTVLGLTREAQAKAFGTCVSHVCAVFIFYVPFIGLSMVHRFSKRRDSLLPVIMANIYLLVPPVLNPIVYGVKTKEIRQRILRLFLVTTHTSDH
Procedure, shortened: (§1)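 Transient luciferase assays in mammalian cell lines were common, though methods varied by source. The values come from published papers and their supplementary material, with extra details from the original authors when needed. Responsive refers to a measured signal the original authors judged statistically different from baseline, and non-responsive (inactive) to the remainder.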
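Further: active if original authors judged signal statistically different from baseline.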

| Compound | odorant receptor agonist call |
| --- | --- |
| C=C(C)C1CCC(C)C(O)C1 (stereo not given) | inactive |
| CSSCc1ccco1 | inactive |
| CCCO | inactive |
| CC(=O)OC1(C)CCC23CC1C(C)(C)C2CCC3C (stereo not given) | inactive |
| C1CCOCC1 | inactive |
| Cc1occc1SSc1ccoc1C | inactive |
| CCCCCCCCCC=CC=O | inactive |
| COc1nccnc1C | inactive |
| CCCCCOC(=O)CC | inactive |
| CC(CC=O)CCCC(C)(C)O (stereo not given) | inactive |
| C=CC(=O)CCCCC | inactive |
| CCSCC | inactive |
| CCCCCCC(C=O)=Cc1ccccc1 | inactive |
| Cc1ccc(C(C)C)c(O)c1 | inactive |
| CCCC=O | inactive |
| O=C(O)CCCCCCCCC(=O)O | inactive |
| CCCCCCC(=O)OCCCC | inactive |
| COc1cnccn1 | inactive |
| CCC(C)O (stereo not given) | inactive |
| COc1nccnc1C(C)C | inactive |
| CCCC(C)C(=O)OCC (stereo not given) | inactive |
| CNc1ccccc1C(=O)OC | inactive |
| O=C(O)C1CCC1 | inactive |
| CCCCCC=CCCC=O | inactive |
| CCC(C)c1nccnc1OC (stereo not given) | inactive |
| O=C(OCc1ccccc1)c1ccccc1O | inactive |
| CCc1ccc(O)cc1 | inactive |
| CSSSC | inactive |
| CC(=O)OCc1ccc2c(c1)OCO2 | inactive |
| CC(C)CS | inactive |

Each compound was assayed against T2, UniProt Q8VH16. Conditions: stereoisomer not certain.
T2 sequence (whole entry): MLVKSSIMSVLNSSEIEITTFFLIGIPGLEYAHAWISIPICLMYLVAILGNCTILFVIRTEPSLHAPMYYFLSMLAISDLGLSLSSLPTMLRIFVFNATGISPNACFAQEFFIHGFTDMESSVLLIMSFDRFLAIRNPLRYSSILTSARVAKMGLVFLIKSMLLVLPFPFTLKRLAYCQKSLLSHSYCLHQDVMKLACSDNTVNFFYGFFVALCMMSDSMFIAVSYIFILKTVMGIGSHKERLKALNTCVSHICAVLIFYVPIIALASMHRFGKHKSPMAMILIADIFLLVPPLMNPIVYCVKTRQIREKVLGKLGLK
Procedure, shortened: as §1

| Compound | odorant receptor agonist call |
| --- | --- |
| C=C(C)C1CCC(C)C(O)C1 (stereo not given) | inactive |
| CSSCc1ccco1 | inactive |
| CCCO | inactive |
| CC(=O)OC1(C)CCC23CC1C(C)(C)C2CCC3C (stereo not given) | inactive |
| C1CCOCC1 | inactive |
| Cc1occc1SSc1ccoc1C | inactive |
| CCCCCCCCCC=CC=O | inactive |
| COc1nccnc1C | inactive |
| CCCCCOC(=O)CC | inactive |
| CC(CC=O)CCCC(C)(C)O (stereo not given) | inactive |
| C=CC(=O)CCCCC | inactive |
| CCSCC | inactive |
| CCCCCCC(C=O)=Cc1ccccc1 | inactive |
| Cc1ccc(C(C)C)c(O)c1 | inactive |
| CCCC=O | inactive |
| O=C(O)CCCCCCCCC(=O)O | inactive |
| CCCCCCC(=O)OCCCC | inactive |
| COc1cnccn1 | inactive |
| CCC(C)O (stereo not given) | inactive |
| COc1nccnc1C(C)C | inactive |
| CCCC(C)C(=O)OCC (stereo not given) | inactive |
| CNc1ccccc1C(=O)OC | inactive |
| O=C(O)C1CCC1 | inactive |
| CCCCCC=CCCC=O | inactive |
| CCC(C)c1nccnc1OC (stereo not given) | inactive |
| O=C(OCc1ccccc1)c1ccccc1O | inactive |
| CCc1ccc(O)cc1 | inactive |
| CSSSC | inactive |
| CC(=O)OCc1ccc2c(c1)OCO2 | inactive |
| CC(C)CS | inactive |

These compounds were tested against T3, UniProt Q8VH20. Conditions: stereoisomer not certain.
T3 sequence (whole entry): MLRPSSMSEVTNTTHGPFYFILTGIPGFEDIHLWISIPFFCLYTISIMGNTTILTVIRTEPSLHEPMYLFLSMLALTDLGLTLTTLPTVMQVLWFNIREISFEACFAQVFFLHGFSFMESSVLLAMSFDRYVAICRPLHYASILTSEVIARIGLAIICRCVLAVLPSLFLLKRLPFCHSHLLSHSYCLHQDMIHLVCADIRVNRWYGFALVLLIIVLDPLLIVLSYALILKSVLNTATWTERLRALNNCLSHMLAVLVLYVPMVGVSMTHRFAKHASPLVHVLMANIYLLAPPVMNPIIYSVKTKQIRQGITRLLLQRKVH
Procedure, shortened: as §1

| Compound | odorant receptor agonist call |
| --- | --- |
| C=C(C)C1CCC(C)C(O)C1 (stereo not given) | inactive |
| CSSCc1ccco1 | inactive |
| CCCO | inactive |
| CC(=O)OC1(C)CCC23CC1C(C)(C)C2CCC3C (stereo not given) | active |
| C1CCOCC1 | inactive |
| Cc1occc1SSc1ccoc1C | inactive |
| CCCCCCCCCC=CC=O | inactive |
| COc1nccnc1C | inactive |
| CCCCCOC(=O)CC | inactive |
| CC(CC=O)CCCC(C)(C)O (stereo not given) | inactive |
| C=CC(=O)CCCCC | inactive |
| CCSCC | inactive |
| CCCCCCC(C=O)=Cc1ccccc1 | inactive |
| Cc1ccc(C(C)C)c(O)c1 | inactive |
| CCCC=O | inactive |
| O=C(O)CCCCCCCCC(=O)O | inactive |
| CCCCCCC(=O)OCCCC | inactive |
| COc1cnccn1 | inactive |
| CCC(C)O (stereo not given) | inactive |
| COc1nccnc1C(C)C | inactive |
| CCCC(C)C(=O)OCC (stereo not given) | inactive |
| CNc1ccccc1C(=O)OC | inactive |
| O=C(O)C1CCC1 | inactive |
| CCCCCC=CCCC=O | active |
| CCC(C)c1nccnc1OC (stereo not given) | inactive |
| O=C(OCc1ccccc1)c1ccccc1O | inactive |
| CCc1ccc(O)cc1 | inactive |
| CSSSC | active |
| CC(=O)OCc1ccc2c(c1)OCO2 | inactive |
| CC(C)CS | inactive |

These compounds were tested against T4, UniProt Q8VH21. Conditions: stereoisomer not certain.
T4 sequence (whole entry): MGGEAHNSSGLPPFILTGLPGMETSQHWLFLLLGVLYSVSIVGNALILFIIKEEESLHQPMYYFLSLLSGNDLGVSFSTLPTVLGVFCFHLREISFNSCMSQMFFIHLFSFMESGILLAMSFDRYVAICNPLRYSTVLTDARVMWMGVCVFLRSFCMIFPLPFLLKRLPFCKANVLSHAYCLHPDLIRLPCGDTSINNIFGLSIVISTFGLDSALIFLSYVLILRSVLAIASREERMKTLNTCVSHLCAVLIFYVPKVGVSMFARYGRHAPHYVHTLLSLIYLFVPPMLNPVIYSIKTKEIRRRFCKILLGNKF
Procedure, shortened: as §1

| Compound | odorant receptor agonist call |
| --- | --- |
| C=C(C)C1CCC(C)C(O)C1 (stereo not given) | inactive |
| CSSCc1ccco1 | inactive |
| CCCO | inactive |
| CC(=O)OC1(C)CCC23CC1C(C)(C)C2CCC3C (stereo not given) | inactive |
| C1CCOCC1 | inactive |
| Cc1occc1SSc1ccoc1C | inactive |
| CCCCCCCCCC=CC=O | inactive |
| COc1nccnc1C | inactive |
| CCCCCOC(=O)CC | inactive |
| CC(CC=O)CCCC(C)(C)O (stereo not given) | inactive |
| C=CC(=O)CCCCC | inactive |
| CCSCC | inactive |
| CCCCCCC(C=O)=Cc1ccccc1 | inactive |
| Cc1ccc(C(C)C)c(O)c1 | inactive |
| CCCC=O | inactive |
| O=C(O)CCCCCCCCC(=O)O | inactive |
| CCCCCCC(=O)OCCCC | inactive |
| COc1cnccn1 | inactive |
| CCC(C)O (stereo not given) | inactive |
| COc1nccnc1C(C)C | inactive |
| CCCC(C)C(=O)OCC (stereo not given) | inactive |
| CNc1ccccc1C(=O)OC | inactive |
| O=C(O)C1CCC1 | active |
| CCCCCC=CCCC=O | inactive |
| CCC(C)c1nccnc1OC (stereo not given) | inactive |
| O=C(OCc1ccccc1)c1ccccc1O | inactive |
| CCc1ccc(O)cc1 | inactive |
| CSSSC | inactive |
| CC(=O)OCc1ccc2c(c1)OCO2 | inactive |
| CC(C)CS | inactive |
